One data set deals with COLO 205. Kind of data set: Cytotoxicity against human COLO205 cells expressing b-Raf V600E mutant after 72 hrs by MTS assay. The note with it: COLO 205, 72 h. It is filed as functional, cell-based. A digest of the protocol: (§1)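 Human BRAF(V600E) line seeded at 3000–10,000 cells per 96 well, allowed 16 h at 37 °C in humidified 5% CO2. Then exposed 72 h to an eleven-point compound dilution in duplicate. NADH measured by MTS tetrazolium conversion, read at OD 490 nm. EC50 taken from compound concentration vs total NADH.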
Background: Tetrazolium assays rely on reduction of a dye to a coloured formazan, in cell work by metabolically active cells.

Data set [1] can be described thus: Mean residence time in rat at 5 mg/kg, po. The note with it: in vivo. In kind it is ADME, organism-based. Details: dose 5 mg/kg, route oral.
The nature of data set [2]: Oral bioavailability in rat at 5 mg/kg. In kind it is ADME, organism-based. The note with it: in vivo.
The test system of a further data set is A-375. Briefly: Cytotoxicity against human A375 cells expressing b-Raf V600E mutant after 72 hrs by MTS assay. It is filed as functional, cell-based. The note with it: A-375, 72 h. A digest of the protocol:
as §1

The nature of data set [3]: Volume of distribution at steady state in rat at 1 mg/kg, iv and 5 mg/kg, po. The note with it: in vivo, read-out: Vdss. In kind it is ADME, organism-based.
Data set [4] is described as follows: Mean residence time in rat at 1 mg/kg, iv. It is filed as ADME, organism-based. Details: dose 1 mg/kg, route intravenous. The note with it: in vivo.
Data set [5] can be described thus: Half life in human liver microsomes. In kind it is ADME, Microsome. For orientation: Liver microsomes are vesicles of endoplasmic reticulum, rich in cytochrome P450 enzymes.
A short description of data set [6]: Half life in rat liver microsomes. It is filed as ADME, Microsome.
Data set [7] concerns the target Dual specificity mitogen-activated protein kinase kinase 1 (Homo sapiens, UniProt Q02750). Kind of data set: Inhibition of MEK1 by cascade assay method. An outline of the steps: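 Cascade format, compounds serially diluted in DMSO, then in 50 mM HEPES pH 7.3, 10 mM NaCl, 10 mM MgCl2, 0.01% Brij35, 1 mM DTT. Reaction started with 1 nM MEK1 and 400 µM ATP (also run at 10 µM). Product read by IMAP fluorescence polarization. IC50 fitted with standard models.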

Data set [8] is described as follows: Clearance in rat at 1 mg/kg, iv and 5 mg/kg, po. In kind it is ADME, organism-based. The note with it: in vivo.
Data set [9] has as its target Serine/threonine-protein kinase PLK3 (Homo sapiens) (UniProt Q9H4B4). Kind of data set: Inhibition of PLK3 at 10 uM.
In data set [10] the target is Cyclin-dependent kinase 2/cyclin A (Homo sapiens) (UniProt P24941+P20248+P78396). Briefly: Inhibition of CDK2/cyclinA at 10 uM. In kind it is protein-complex assay.
The target in data set [11] is Glycogen synthase kinase-3 beta (Homo sapiens) (UniProt P49841). Kind of data set: Inhibition of GSK3-beta at 10 uM.
Sequence of Glycogen synthase kinase-3 beta (Homo sapiens) (P49841 whole entry, looked up): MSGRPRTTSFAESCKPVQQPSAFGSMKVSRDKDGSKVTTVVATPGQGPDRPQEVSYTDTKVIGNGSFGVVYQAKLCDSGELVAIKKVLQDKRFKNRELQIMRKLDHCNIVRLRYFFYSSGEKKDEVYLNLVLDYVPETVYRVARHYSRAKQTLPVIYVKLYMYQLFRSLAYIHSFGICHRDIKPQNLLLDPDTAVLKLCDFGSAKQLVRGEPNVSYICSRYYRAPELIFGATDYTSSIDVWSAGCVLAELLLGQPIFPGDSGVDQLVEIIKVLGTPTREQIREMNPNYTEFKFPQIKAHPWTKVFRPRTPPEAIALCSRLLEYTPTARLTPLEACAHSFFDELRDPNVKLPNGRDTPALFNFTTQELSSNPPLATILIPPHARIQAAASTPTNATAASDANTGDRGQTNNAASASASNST
For data set [12], the target named is 3-phosphoinositide-dependent protein kinase 1 (PDPK1) (Homo sapiens) (UniProt O15530). Briefly: Inhibition of PDK1 at 10 uM.
In data set [13] the target is Tyrosine-protein kinase ABL1 (Homo sapiens) (UniProt P00519). Briefly: Inhibition of Abl1 at 10 uM.
Data set [14] addresses RAF proto-oncogene serine/threonine-protein kinase (Homo sapiens) (UniProt P04049). Kind of data set: Inhibition of c-RAF at 10 uM.
Data set [15] addresses RAC-gamma serine/threonine-protein kinase (Homo sapiens) (UniProt Q9Y243). Kind of data set: Inhibition of AKT3 at 10 uM.
Data set [16] addresses Epidermal growth factor receptor (Homo sapiens) (UniProt P00533). Briefly: Inhibition of EGFR at 10 uM.
In data set [17] the target is Hepatocyte growth factor receptor (Homo sapiens) (UniProt P08581). Briefly: Inhibition of c-Met at 10 uM.
Data set [18] addresses Protein kinase C alpha type (Homo sapiens) (UniProt P17252). Briefly: Inhibition of PKCalpha at 10 uM.
For data set [19], the target named is Insulin receptor (Homo sapiens) (UniProt P06213). Kind of data set: Inhibition of insulin receptor at 10 uM.
Sequence of Insulin receptor (Homo sapiens) (P06213 28-758 limits assumed): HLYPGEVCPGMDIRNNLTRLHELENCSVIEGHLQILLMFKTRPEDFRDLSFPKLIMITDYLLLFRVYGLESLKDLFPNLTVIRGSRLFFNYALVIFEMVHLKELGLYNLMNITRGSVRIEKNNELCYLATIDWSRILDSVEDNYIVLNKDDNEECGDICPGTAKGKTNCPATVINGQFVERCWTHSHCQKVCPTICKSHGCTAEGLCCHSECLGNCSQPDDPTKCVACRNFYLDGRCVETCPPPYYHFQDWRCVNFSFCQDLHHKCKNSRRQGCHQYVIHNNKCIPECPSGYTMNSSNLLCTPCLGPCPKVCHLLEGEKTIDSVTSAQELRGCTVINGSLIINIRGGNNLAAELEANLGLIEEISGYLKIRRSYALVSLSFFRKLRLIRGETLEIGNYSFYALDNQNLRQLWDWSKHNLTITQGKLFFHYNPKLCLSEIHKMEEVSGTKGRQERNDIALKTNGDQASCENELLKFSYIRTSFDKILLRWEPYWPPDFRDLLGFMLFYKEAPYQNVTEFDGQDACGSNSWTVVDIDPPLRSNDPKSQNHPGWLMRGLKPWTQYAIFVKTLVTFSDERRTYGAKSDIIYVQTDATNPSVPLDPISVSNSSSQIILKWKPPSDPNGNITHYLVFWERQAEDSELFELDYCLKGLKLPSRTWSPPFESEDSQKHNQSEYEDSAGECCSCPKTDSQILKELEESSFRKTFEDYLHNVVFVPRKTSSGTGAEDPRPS
Sequence of Insulin receptor (Homo sapiens) (P06213 763-1382 limits assumed): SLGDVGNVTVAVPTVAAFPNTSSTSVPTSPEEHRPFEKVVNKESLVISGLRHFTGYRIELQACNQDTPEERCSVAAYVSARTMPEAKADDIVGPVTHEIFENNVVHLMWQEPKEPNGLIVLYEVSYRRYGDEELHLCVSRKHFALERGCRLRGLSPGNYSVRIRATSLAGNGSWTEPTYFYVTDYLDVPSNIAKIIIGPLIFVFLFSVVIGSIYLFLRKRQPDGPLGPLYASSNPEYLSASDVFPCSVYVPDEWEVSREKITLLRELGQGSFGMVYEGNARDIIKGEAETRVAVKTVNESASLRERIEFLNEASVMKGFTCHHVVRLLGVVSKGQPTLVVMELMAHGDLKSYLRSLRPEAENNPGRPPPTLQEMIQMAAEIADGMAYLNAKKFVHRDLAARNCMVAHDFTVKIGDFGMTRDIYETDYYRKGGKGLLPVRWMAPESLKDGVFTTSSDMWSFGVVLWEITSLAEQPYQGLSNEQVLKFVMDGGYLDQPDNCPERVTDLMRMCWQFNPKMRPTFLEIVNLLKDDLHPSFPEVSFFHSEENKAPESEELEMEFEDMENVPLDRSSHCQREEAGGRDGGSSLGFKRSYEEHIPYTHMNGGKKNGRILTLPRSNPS
Data set [20] addresses Proto-oncogene tyrosine-protein kinase Src (Homo sapiens) (UniProt P12931). Kind of data set: Inhibition of c-SRC at 10 uM.
Data set [21] addresses Angiopoietin-1 receptor (Homo sapiens) (UniProt Q02763). Kind of data set: Inhibition of Tie2 at 10 uM.
Data set [22] deals with Tyrosine-protein kinase SYK (Homo sapiens) (UniProt P43405). Briefly: Inhibition of Syk at 10 uM.
For data set [23], the target named is Mitogen-activated protein kinase 14 (Homo sapiens) (UniProt Q16539). Briefly: Inhibition of P38alpha at 10 uM.
Sequence of Mitogen-activated protein kinase 14 (Homo sapiens) (Q16539 whole entry): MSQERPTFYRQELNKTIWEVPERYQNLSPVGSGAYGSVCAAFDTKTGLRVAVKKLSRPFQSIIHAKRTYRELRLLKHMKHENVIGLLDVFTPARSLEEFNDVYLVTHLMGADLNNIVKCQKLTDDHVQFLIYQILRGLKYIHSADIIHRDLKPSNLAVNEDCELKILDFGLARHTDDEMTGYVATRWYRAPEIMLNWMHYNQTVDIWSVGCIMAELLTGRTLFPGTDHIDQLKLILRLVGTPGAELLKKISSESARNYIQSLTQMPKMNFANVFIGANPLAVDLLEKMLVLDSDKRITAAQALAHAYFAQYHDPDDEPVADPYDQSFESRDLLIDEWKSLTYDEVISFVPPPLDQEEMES
Data set [24] concerns the target T1, Tyrosine-protein kinase JAK3 (Homo sapiens) (UniProt P52333).
T1 sequence (whole entry): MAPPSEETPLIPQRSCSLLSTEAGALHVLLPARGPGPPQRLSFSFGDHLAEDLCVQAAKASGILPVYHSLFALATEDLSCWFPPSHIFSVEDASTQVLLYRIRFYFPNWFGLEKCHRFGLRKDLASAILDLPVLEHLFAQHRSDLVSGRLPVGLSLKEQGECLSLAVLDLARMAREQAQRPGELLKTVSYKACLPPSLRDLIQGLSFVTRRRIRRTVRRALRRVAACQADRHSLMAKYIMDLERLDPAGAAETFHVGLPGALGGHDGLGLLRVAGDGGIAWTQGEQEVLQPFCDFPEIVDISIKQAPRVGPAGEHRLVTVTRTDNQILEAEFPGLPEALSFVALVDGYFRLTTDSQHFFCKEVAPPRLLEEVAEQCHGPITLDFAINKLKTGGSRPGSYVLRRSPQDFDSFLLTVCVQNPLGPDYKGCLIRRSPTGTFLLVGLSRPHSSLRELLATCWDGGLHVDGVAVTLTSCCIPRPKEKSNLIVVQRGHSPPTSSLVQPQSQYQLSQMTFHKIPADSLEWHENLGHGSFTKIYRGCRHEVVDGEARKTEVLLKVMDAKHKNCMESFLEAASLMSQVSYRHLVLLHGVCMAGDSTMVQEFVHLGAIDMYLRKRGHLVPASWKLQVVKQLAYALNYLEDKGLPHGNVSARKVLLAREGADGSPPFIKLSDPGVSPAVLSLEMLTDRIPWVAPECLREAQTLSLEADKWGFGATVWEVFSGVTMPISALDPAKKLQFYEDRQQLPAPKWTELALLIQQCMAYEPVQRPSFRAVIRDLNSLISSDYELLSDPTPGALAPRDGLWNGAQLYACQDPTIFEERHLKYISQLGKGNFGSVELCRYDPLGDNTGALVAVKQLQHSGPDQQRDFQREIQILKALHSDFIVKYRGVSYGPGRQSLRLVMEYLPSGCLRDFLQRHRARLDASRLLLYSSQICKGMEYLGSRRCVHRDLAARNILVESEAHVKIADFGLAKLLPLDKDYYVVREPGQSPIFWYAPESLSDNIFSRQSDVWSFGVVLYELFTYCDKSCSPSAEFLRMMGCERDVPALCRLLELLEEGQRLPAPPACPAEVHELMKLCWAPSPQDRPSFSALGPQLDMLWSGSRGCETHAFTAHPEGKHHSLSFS
Briefly: Inhibition of JAK3 at 10 uM.

For data set [25], the target named is Calcium/calmodulin-dependent protein kinase type 1D (Homo sapiens) (UniProt Q8IU85). Briefly: Inhibition of CamK1delta at 10 uM.
In data set [26] the target is Platelet-derived growth factor receptor beta (Homo sapiens) (UniProt P09619). Briefly: Inhibition of PDGFRbeta at 10 uM.
Sequence of Platelet-derived growth factor receptor beta (Homo sapiens) (P09619 whole entry): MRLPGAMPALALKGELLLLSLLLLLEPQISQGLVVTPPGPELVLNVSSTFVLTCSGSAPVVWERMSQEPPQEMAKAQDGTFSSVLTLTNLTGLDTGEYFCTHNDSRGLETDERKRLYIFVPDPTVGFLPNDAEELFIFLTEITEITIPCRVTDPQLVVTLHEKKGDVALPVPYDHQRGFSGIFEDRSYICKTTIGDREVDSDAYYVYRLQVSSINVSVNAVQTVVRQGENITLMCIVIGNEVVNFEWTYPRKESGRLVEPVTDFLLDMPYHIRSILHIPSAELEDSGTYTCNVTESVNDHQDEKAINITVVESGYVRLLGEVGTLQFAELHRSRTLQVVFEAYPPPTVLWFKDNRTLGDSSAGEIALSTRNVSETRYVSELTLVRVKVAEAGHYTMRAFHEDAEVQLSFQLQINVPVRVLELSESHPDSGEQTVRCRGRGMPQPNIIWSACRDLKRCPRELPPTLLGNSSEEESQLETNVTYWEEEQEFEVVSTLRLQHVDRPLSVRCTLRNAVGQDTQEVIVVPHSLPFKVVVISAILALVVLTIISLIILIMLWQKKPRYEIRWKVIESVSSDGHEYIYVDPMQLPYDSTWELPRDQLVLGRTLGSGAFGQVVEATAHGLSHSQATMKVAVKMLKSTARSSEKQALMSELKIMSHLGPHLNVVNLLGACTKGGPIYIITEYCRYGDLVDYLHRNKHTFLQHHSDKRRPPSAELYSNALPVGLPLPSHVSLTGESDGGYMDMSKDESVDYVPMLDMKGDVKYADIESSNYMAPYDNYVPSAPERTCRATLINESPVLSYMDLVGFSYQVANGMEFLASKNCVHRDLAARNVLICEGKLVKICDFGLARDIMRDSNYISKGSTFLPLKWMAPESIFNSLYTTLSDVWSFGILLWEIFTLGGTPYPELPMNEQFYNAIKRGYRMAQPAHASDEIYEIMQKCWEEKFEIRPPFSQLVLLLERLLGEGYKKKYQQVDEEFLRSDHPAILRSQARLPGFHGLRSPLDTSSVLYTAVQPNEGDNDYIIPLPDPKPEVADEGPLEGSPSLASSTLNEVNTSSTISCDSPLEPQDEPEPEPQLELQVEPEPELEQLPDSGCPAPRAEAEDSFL

Calls of active or inactive are those of the source. The calls are words filed in the database; no cut-off is given here.

Consider four compounds from ChEMBL document CHEMBL1177801, “Structure-based design and synthesis of pyrrole derivatives as MEK inhibitors” (Bioorg Med Chem Lett, 2010).

Broadly, the EC50 is the concentration giving half of the maximal effect. What is called MRT is the average time that molecules of a dose stay in the body. What is called bioavailability is the share of a dose that reaches the circulation, judged against a reference dose that is usually intravenous. The half-life is the time in which the quantity being followed falls by half. High values mean slow loss, low ones fast loss. What is called IC50 is the midpoint of a concentration-inhibition curve. A higher IC50 goes with a need for much substance.

Sequence of Dual specificity mitogen-activated protein kinase kinase 1 (Q02750 whole entry): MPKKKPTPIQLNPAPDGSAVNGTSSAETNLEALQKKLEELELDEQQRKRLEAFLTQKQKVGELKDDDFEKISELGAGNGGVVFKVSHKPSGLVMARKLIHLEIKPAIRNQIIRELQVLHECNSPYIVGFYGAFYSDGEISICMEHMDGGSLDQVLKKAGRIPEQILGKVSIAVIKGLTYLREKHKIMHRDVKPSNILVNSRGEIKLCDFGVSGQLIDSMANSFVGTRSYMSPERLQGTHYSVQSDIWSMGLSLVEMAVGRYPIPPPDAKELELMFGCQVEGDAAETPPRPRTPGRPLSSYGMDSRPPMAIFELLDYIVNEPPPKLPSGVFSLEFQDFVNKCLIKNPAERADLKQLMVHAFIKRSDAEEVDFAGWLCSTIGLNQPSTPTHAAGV
Sequence of Serine/threonine-protein kinase PLK3 (Homo sapiens) (Q9H4B4 whole entry, looked up): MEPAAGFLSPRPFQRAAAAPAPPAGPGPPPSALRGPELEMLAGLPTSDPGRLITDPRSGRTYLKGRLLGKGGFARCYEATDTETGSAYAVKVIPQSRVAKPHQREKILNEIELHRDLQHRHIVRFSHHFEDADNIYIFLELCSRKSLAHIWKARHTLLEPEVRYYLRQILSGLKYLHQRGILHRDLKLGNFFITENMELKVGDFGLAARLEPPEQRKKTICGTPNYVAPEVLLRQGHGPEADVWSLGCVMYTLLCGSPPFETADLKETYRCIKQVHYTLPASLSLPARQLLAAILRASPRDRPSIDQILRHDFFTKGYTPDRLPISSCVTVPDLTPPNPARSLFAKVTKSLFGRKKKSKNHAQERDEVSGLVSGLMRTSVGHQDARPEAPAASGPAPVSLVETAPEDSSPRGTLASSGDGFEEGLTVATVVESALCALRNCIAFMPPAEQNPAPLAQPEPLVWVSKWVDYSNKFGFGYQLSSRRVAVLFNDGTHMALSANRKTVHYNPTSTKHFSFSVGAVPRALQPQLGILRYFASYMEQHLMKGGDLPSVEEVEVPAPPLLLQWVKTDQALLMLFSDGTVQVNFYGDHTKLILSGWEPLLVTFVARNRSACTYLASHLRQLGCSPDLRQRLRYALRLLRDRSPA

`CC(=O)c1cc(C(=O)NOCCO)c(Nc2ccc(I)cc2F)n1C`: the EC50 came out at 12 nM in the data set with COLO 205 and 14 nM with A-375. Further, the values for the MRT in data set [1] and in data set [4] were 384 min and 55.8 min, respectively. In [2], this compound came in with a bioavailability of 46%. Moreover, in data set [3], the Vd was 2.9 L/kg. Besides, the half-life in [5] amounted to 36 min; in data set [6], 14 min.

For the compound `CC(=O)c1c(Cl)c(C(=O)NOC[C@H](O)CO)c(Nc2ccc(I)cc2F)n1C`, the EC50 stood at 23 nM in the data set on COLO 205 and 46 nM in the data set on A-375. Further, the MRT in data set [1] was 246 min; in data set [4], 51 min. This compound also gave a half-inhibitory concentration (IC50) in [7] of 32 nM. Moreover, the clearance in data set [8] worked out at 7.1 mL/min/kg. Further, the bioavailability in [2] was found to be 40%. Moreover, the Vd in data set [3] was found to be 0.361 L/kg. Also, the half-life in data set [5] is 52 min; in data set [6], 23 min.

Take `CC(=O)c1cc(C(=O)NOC[C@H](O)CO)c(Nc2ccc(I)cc2F)n1C`: the EC50 in the data set with COLO 205 was found to be 33 nM; in the data set with A-375, 36 nM. Moreover, the mean residence time (MRT) in data set [1] stood at 444 min; in data set [4], 43.2 min. This compound had an IC50 in data set [7] of 20 nM. This compound had a clearance in [8] of 48 mL/min/kg. For the same compound, the bioavailability in data set [2] was determined as 19%. Also, the Vd in data set [3] stood at 2.1 L/kg. Moreover, the half-life in data set [5] was over 200 min; in [6], 29 min.

Consider `CC(=O)c1cc(C(=O)N2CC(N)C2)c(Nc2ccc(I)cc2F)n1C`, for which the EC50 in the data set on COLO 205 was found to be 37 nM; in the data set with A-375 it was 39 nM. Further, the inhibition entry in data set [9], in data set [10], in data set [11], in data set [12], in [13] and in data set [14] was “inactive” each time. Further, the inhibition entry in data set [15], in data set [16], in [17], in data set [18], in data set [19] and in data set [20] was “inactive” each time. In addition, the inhibition entry in data set [21], in [22], in data set [23], in [24], in data set [25] and in data set [26] was “inactive” in each case. In addition, the midpoint of inhibition in data set [7], the IC50, lay at 7 nM. The half-life turned out to be 55 min in data set [5] and 64 min in data set [6].
